# Most compounds without a hit are left out; they make up all but 2.5% or so of the library.
# PMI act – increases human mannose-6-phosphate isomerase activity | P34949 | purified human PMI, coupled resazurin fluorescence, 20 min; stronger effect = higher value; 1 = vehicle control, 0 substrate-free wells | activation factor at 20 µM | 0.005% of 190,000 active | AID 1214;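 active = activation factor of 2 or more at 20 µM, relative to plate controls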
# Target sequence (P34949 whole entry, looked up): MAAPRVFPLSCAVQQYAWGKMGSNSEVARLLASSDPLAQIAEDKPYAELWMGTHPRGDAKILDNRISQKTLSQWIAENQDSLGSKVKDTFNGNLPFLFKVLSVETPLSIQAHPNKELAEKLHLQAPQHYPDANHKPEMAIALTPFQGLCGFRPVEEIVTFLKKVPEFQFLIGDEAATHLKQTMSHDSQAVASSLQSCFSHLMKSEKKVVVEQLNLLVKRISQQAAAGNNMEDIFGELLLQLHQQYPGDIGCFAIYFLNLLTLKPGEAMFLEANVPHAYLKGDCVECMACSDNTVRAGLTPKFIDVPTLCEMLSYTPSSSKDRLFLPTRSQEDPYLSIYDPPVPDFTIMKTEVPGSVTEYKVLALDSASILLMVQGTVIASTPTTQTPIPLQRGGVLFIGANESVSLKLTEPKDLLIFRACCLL
# FLuc inhib CS – Photinus pyralis luciferase inhibition counter-screen | P08659 | ATPLite firefly luciferase biochemical luminescence, 10 min | inhibition, % at 10 µM | 1.5% of 200,000 active | AID 1006;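 active = inhibition above about 50% when tested at 10 µM, limit read from the data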
# FLuc act counter – firefly luciferase counter-screen for stimulation assays. ATPlite luciferase biochemical, luminescence, 10 min; 0 = ATP-free wells, 1 = DMSO control. activation factor at 10 µM. 200,000 tested, under 10 active;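 active = luciferase activation factor, scaled between plate controls, of at least 2 with compound at 10 µM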
#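 test system = cell-free luciferase reagent | medium = PBS as buffer for the ATP substrate | dosing = test compounds dosed from 2 mM stocks in 100% DMSO | incubation = 10 min at ambient temperature | detection = luminescence measurement of luciferase light output | benchmarks = low control with PBS replacing ATP, high control enzyme plus ATP without compound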
# Diaph act CS – activates diaphorase or chemically reduces, flagging diaphorase assay artifacts | AID 1229 | 0.005% of 190,000 active | activation factor at 20 µM | Diaphorase/resazurin coupled assay, resorufin fluorescence, 16 min; stronger effect = higher value; 1 = vehicle wells, 0 = NADH-free wells;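 active = diaphorase activity raised at least twofold by the compound at 20 µM; inactive = activation factor below 2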
#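 Material: purified diaphorase enzyme from Clostridium kluyveri; Also added: 0.114 mM NADH and 0.1 mM resazurin, final amounts; Doses: single compound dose of 20 µM, 1% DMSO final; Times: 16 min enzyme reaction, ambient temperature; Detection: resorufin fluorescence, excitation 544 nm, emission 590 nm; Measure: increased resorufin signal from activators or reducing compounds.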
# Diaph inh CS – counter-screen for diaphorase-based assays: diaphorase inhibitors and chemical oxidizers; 0.69% of 190,000 active; diaphorase resazurin-to-resorufin fluorescence, NADH, 16 min; bacterial (C. kluyveri) enzyme, not human; inhibition, % at 20 µM; AID 1217;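 active = primary screen inhibition at 20 µM above a set limit, cut at about 50% in these data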
#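 System: Bacterial diaphorase enzyme (C. kluyveri) | Incubation: 16-min room-temperature incubation before reading | Benchmarks: No-NADH positive control and DMSO neutral control | Measured by: Resorufin fluorescence 544/590 nm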
# PMI act satM6P – activators of human phosphomannose isomerase at near-saturating mannose 6-phosphate; P34949; coupled PMI enzyme assay, resazurin fluorescence, 20 min; stronger effect = higher value; 1 = untreated enzyme, 0 = substrate-free blank; activation factor at 20 µM; 0.34% of 190,000 active; AID 1216;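 active = activation factor of 2 or more at 20 µM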
#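 Test system: human phosphomannose isomerase with PGI, G6PDH, diaphorase coupling enzymes; amount: 15 ng/mL PMI; incubation: enzyme reaction with compound 20 min at room temperature; technique: resorufin fluorescence (Ex 544/Em 590 nm) from resazurin via diaphorase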
# Numbers stand for hits; i = inactive; nt = no result shown.
SMILES,PMI act,FLuc inhib CS,FLuc act counter,Diaph act CS,Diaph inh CS,PMI act satM6P
Cc1ccc(O)c(N=Cc2cc(Cc3ccccc3)cc([N+](=O)[O-])c2O)c1,i,i,i,i,64,i
O=C(/C=C/c1ccco1)Nc1ccc2c(c1)OCCO2,i,89,i,i,i,i
Oc1ccc(-c2csc(Nc3ncccn3)n2)cc1,i,56.0,i,i,i,i
CCOC(=O)c1nc(NCc2cccc(OC)c2)c2ccccc2n1,i,i,i,i,i,i
COc1ccc2nc(/N=C\N(C)C)sc2c1,i,i,i,i,i,i
C/C(=N\NC(=O)c1csc(C)c1C)c1ccc(C)s1,i,i,i,i,i,i
CCN(CC)S(=O)(=O)c1cccc(C(=O)OCC(=O)c2ccc3c(c2)OCCO3)c1,i,87,i,i,i,i
COc1cc(/C=N/NC(N)=O)ccc1OCC(=O)Nc1cc(C)c(C)cc1Br,i,i,i,i,i,i
N#C/C(=N\Nc1ccccc1Cl)C(=O)c1ccccc1,i,i,i,i,i,i
COc1ccc(/C=C(\NC(=O)c2ccc(C)cc2)C(=O)Nc2c(C)n(C)n(-c3ccccc3)c2=O)cc1,i,i,i,i,i,i
O=C(c1cc(-c2ccc3c(c2)OCO3)on1)N1CCOCC1,i,70,i,i,i,i
N#Cc1c(-c2ccc(F)cc2)ccnc1N1CCOCC1,i,i,i,i,i,i
Nc1ccc(Nc2nc(-c3cc4ccccc4oc3=O)cs2)cc1,nt,i,i,nt,nt,nt
CN(C)CCN(C(=O)c1ccc(N2C(=O)CCC2=O)cc1)c1nc2cc3c(cc2s1)OCCO3,i,i,i,i,i,i
O=C(CN1CCN(Cc2ccccc2)CC1)c1ccc(Br)cc1,i,i,i,i,i,2.4
O=C(/C=C/c1ccco1)Nc1ccc(C(=O)N2CCOCC2)cc1,i,i,i,i,i,i
Nc1ccc2c(c1)OC1(CCCC1)O2,i,i,i,i,52.0,i
O=C1c2cccc([N+](=O)[O-])c2C(=O)N1CCO,i,i,i,i,i,i
CCN(CC)c1ccc(N=Nc2ncn[nH]2)cc1,i,82,i,i,i,i
CCCc1ncc(C(O)(c2ccccc2)c2ccccc2)n1C,i,i,i,i,i,i
C#CCOC(=O)CCCC(=O)NCCCCCCCC,i,i,i,i,i,i
Clc1nc(-c2ccccn2)nc2scc(-c3ccccc3)c12,i,97,i,i,i,i
O=S(=O)(c1cccc(-c2nc3n(n2)Cc2ccccc2-3)c1)N1CCCC1,i,i,i,i,i,i
O=C(O)c1cccc(-n2cccc2/C=C2/NC(=O)N(c3ccc(Cl)cc3)C2=O)c1,i,i,i,i,62.4,i
O=C(c1ccc2nc(-c3ccco3)c(-c3ccco3)nc2c1)N1CCN(c2ncccn2)CC1,i,i,i,i,66,i
SMILES,PMI act,FLuc inhib CS,FLuc act counter,Diaph act CS,Diaph inh CS,PMI act satM6P
O=C(Nc1ccccc1)c1ccc2nc(-c3ccco3)c(-c3ccco3)nc2c1,i,i,i,i,79,i
Cc1occc1-c1nnc(SCC(=O)c2cc3ccccc3oc2=O)o1,i,i,i,i,51,i
Cc1ccc(NC(=O)CN2C(=O)S/C(=C/c3ccc(-c4cccc(C(=O)O)c4)o3)C2=O)cc1,i,i,i,i,57,i
Cc1c(C(=O)O)c(C(=O)O)nc2ccc(N3CCOCC3)cc12,i,i,i,i,55,i
Cc1nnc(N2CCOCC2)c2nn(-c3ccccc3)c(C)c12,i,i,i,i,i,i
O=C(NCC1(c2ccccc2)CCCC1)C(=O)N1CCOCC1,i,i,i,i,i,i
Cc1ccc(-n2c(C)cc(C(=O)CSc3nncs3)c2C)cc1,i,53.7,i,i,i,i
N#C/C(=C\c1c(N2CCCCCC2)nc2ccccn2c1=O)C(=O)NC1CCS(=O)(=O)C1 (configuration not stated),i,i,i,i,i,i
Cc1ccc(-n2c(=S)[nH]c3sc4c(c3c2=O)CCc2ccccc2-4)cc1,i,i,i,i,i,i
CCN=c1scc(C)n1/N=C/c1cc(Br)c(O)c(Br)c1,i,i,i,i,i,i
O=C(c1cc(-c2ccc(Cl)cc2)on1)N1CCOCC1,i,60,i,i,i,i
Cc1ccccc1N=CC=C1OC(C)(C)C(C)(C)O1,i,i,i,i,i,i
O=C(Nc1cc2ccccc2oc1=O)c1ccccc1,i,67,i,i,i,i
CCN(CC)C(=O)c1ccc2nc(-c3ccccc3)c(-c3ccccc3)nc2c1,i,i,i,i,i,i
O=C(N/N=C/c1ccc(OC(F)F)cc1)C1=COCCO1,i,68,i,i,i,i
COCCn1c(C)cc(C(=O)COC(=O)c2ccc[nH]c2=O)c1C,i,84.1,i,i,i,i
Cc1ccc(-n2nnc(-c3cccnc3Cl)n2)cc1,i,72,i,i,i,i
COc1cc(NC(=O)CN(C)S(=O)(=O)c2ccc(C)cc2)cc(OC)c1,i,i,i,i,i,i
O=C(c1ccccc1)c1c[nH]c(C(=O)NNc2ccccc2)c1,i,i,i,i,i,2.3
COc1ccc(NC(=O)COc2cccnc2[N+](=O)[O-])cc1OC,i,i,i,i,i,i
O=C(CC1C(=O)NCCN1Cc1ccoc1)NCCCn1ncc2ccccc21 (configuration not stated),i,i,i,i,i,i
COCCn1c(NC(=S)NC(=O)C2CC2)cc(=O)[nH]c1=O,i,i,i,i,61.1,i
Cc1ccc(C)n1-c1ccc(-c2ccnc(N)n2)cc1,i,i,i,i,i,i
O=C(O)c1ccc(N2C(=O)CC(SC(=Nc3ccccc3)Nc3ccccc3)C2=O)cc1 (configuration not stated),i,i,i,i,i,i
Cc1ccc2c(CN3CCCc4ccccc43)cc(=O)oc2c1C,i,i,i,i,i,2.3
SMILES,PMI act,FLuc inhib CS,FLuc act counter,Diaph act CS,Diaph inh CS,PMI act satM6P
Cc1cc(C)nc(N2CCCC(C(=O)NC(C)C)C2)n1 (configuration not stated),i,i,i,i,i,i
CCOc1ccc(C(=O)N/N=C/c2cccc3cccnc23)cc1,i,i,i,i,i,i
O=C(/C=C/c1ccc2c(c1)OCCCO2)c1ccccc1O,i,77.3,i,i,i,i
COc1ccc(/C=N/n2c(-c3n[nH]c4c3CCC4)n[nH]c2=S)cc1OC,i,i,i,i,63,i
CC(C)CN=Cc1c(O)c([N+](=O)[O-])cc2oc3c(c12)CCCC3,i,i,i,i,56,i
Cc1ccc2sc(-c3ccc(NC(=O)/C=C\C(=O)O)cc3)nc2c1,i,84.0,i,i,i,i
Cc1ccn2c(c1)nc(=S)n2C(=O)c1ccccc1,i,96,i,i,i,i

# Screens (PubChem BioAssay)
